Tests used:
[1] = molecular target: T1, c-MET (Homo sapiens, UniProt P08581); experiment: biochemical; format: binding
[2] = tested on: EBC-1 cells; experiment: Cell proliferation inhibition assay; format: cell-based
[3] = molecular target: T1, c-MET; format: cell-based; details: Western blot, EBC-1 and Hs746T cells
[4] = tested on: Hs746T cells; experiment: Cell proliferation inhibition assay; format: cell-based; details: Homo sapiens, 72 h, read-out: IC50 Hs746T, c-MET-sensitive, 72 h
[5] = tested on: A549 cells; experiment: Cell proliferation inhibition assay; format: cell-based; details: Homo sapiens, A549, 72 h, read-out: IC50 A549
[6] = tested on: HepG2 cells; experiment: Cell proliferation inhibition assay; format: cell-based; details: Homo sapiens, HepG2, 72 h, read-out: IC50 HepG2
[7] = tested on: EBC-1 cells; experiment: Cell apoptosis by flow cytometry; format: cell-based; details: 48 h
[8] = tested on: EBC-1 xenograft tumors; experiment: EBC-1 xenograft tumor growth model; format: in vivo, BALB/c nude mice; details: 10 mg/kg, i.p., qd, 10 days
Outline: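 Six-week-old BALB/c nude mice (SPF) received 5 × 10^6 EBC-1 cells subcutaneously in the dorsal flank. At about 80 mm3 they were grouped and dosed at 10 mg/kg i.p. once daily for 10 days; vehicle was 10% DMSO/10% PEG300/5% Tween 80/75% H2O. Calipers and body weight were read every 2 days. V = L×W²/2, and TGI used median volumes. Tumors were weighed at the end, n = 6.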

[9] = Pharmacokinetic study in rats; design: species or system Male Sprague–Dawley (SD) rats; details: male, Sprague-Dawley, rat, in vivo, iv, 1 mg/kg, CL

T1 sequence (P08581 25-1390): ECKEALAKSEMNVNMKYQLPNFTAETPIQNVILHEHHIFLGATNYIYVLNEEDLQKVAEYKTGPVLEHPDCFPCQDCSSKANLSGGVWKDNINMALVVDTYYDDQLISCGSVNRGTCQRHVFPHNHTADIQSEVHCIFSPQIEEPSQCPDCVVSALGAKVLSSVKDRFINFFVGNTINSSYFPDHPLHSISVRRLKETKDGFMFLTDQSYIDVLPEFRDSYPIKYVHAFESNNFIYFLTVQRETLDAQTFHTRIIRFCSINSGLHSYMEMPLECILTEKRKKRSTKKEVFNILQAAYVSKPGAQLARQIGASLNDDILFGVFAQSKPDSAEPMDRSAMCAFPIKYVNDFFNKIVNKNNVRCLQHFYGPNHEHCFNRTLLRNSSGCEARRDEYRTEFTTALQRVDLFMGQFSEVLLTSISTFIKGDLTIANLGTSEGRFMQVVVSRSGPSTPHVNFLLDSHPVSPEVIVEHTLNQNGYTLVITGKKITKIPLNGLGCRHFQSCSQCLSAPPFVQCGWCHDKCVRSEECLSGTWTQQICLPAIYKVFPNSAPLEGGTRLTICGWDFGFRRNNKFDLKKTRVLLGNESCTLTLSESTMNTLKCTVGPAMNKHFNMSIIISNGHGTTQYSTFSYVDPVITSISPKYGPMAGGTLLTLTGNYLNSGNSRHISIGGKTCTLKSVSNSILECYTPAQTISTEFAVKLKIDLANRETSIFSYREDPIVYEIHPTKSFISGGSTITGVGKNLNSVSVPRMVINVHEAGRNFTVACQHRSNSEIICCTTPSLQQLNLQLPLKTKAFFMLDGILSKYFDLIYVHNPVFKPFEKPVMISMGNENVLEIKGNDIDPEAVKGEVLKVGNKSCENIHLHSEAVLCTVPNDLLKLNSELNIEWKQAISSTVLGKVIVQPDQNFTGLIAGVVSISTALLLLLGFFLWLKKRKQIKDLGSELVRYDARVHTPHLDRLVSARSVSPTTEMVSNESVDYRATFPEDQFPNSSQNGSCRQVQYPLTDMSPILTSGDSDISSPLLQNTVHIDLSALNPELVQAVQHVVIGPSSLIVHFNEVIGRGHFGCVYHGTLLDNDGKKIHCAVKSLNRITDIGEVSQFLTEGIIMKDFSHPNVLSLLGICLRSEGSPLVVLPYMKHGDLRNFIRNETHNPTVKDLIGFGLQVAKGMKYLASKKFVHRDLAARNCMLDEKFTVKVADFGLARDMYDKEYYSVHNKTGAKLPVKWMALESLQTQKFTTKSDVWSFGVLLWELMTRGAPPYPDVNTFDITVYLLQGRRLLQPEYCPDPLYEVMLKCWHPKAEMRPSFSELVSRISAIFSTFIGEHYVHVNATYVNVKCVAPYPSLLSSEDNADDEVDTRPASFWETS

Q: For N#Cc1cccc(-c2ccc(=O)n(Cc3cccc(-c4ncc(OCC5CCNCC5)cn4)c3)n2)c1 [compound 6], which Kd [1] is on record?
A: 9.97 nM

Q: For CN1C(=O)CCC(N2C(=O)c3ccc(N4CCN(C(=O)CN5CCC(COc6cnc(-c7cccc(Cn8nc(-c9cccc(C#N)c9)ccc8=O)c7)nc6)CC5)CC4)cc3C2=O)C1=O (centres unmarked) [D16], which Kd [1] is on record?
A: 345 nM

Q: What about the “binding affinity, fold weaker than D15” value ([1]; ratio of Kd to D15) of the same compound?
A: 2 fold

Q: And the “inhibition of cell proliferation, fold weaker than D15” value ([2]; EBC-1 and Hs746T cells)?
A: approximately 10 fold

Q: And the c-MET degradation effect [3]?
A: no degradation effect

Q: What does the source list for CN1CCC(COc2cnc(-c3cccc(Cn4nc(-c5cccc(C#N)c5)ccc4=O)c3)nc2)CC1 [Tepotinib]?
A: IC50 ([2]; Homo sapiens, EBC-1, 72 h, read-out: IC50 EBC-1): 1.32 ± 0.39 nM; IC50 [4]: 2.63 ± 0.72 nM; IC50 [5]: 277 ± 59 nM; IC50 [6]: 476 ± 45 nM; apoptosis rate ([7]; EBC-1, 10 nmol/L): 39.3%; apoptosis rate ([7]; EBC-1, 100 nmol/L): 59.4%; tumor growth inhibition (TGI%) [8]: 71.9%; clearance [9]: 70 mL/min/kg

Q: Which c-MET degradation effect [3] does the source give for O=C1CCC(N2C(=O)c3ccccc3C2=O)C(=O)N1 (centres unmarked) [Thalidomide] here?
A: none
